Test results reported in ChEMBL document CHEMBL4190408 (J Med Chem, 2018).
≈ marks a conversion by molar mass, not a printed value. Calls of active or inactive are those of the source. The calls are words filed in the database; no cut-off is given here.

Experiments:
[1] = Thermodynamic solubility of the compound in pH 7.4 solution after 90 mins by UVLC-MS analysis; assay type: physicochemical; conditions: pH 7.4 solution, pH 7.4; read-out: Therm_solubility
[2] = in vitro; conditions: human, liver microsomes
[3] = tested on: Salmonella typhimurium; test: Genotoxicity in Salmonella typhimurium TA98 up to 2000 uM after 2 days in presence or absence of liver S9 fraction by Ames test; assay type: toxicity, organism-based; conditions: salmonella enterica subsp. enterica serovar typhimurium, s9, 48 h
Outline: (§1)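 Ames MPF format with Salmonella typhimurium TA98, TA100, TA1535, TA1537 and E. coli uvrA. Run with and without metabolic activation (S9), 2-day incubation, up to 2000 µM.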

[4] = Clearance in Balb/c mouse at 1 mg/kg, iv; assay type: ADME, organism-based; conditions: Balb/c, in vivo
Outline: (§2)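 Intravenous PK in male Balb/C mice, n=3, at 1 mpk. Vehicle was 30% DMA or 15% NMP, depending on the compound.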

[5] = Half life in Balb/c mouse at 1 mg/kg, iv; assay type: ADME, organism-based; conditions: Balb/c, in vivo; outline: as §2
[6] = physchem; conditions: pH 7.4 solution
[7] = physchem; conditions: phosphate buffer, pH 7.4
[8] = tested on: Mus musculus; test: Inhibition of allograft rejection in Balb/c mouse heterotopic cardiac transplantation model using C57BL/6 as cardiac donor assessed as long-term graft survival rate by measuring cardiac allograft function by daily palpitation at 5 mg/kg, po qd for 28 days; assay type: functional, organism-based; conditions: in the assay text read “for 14 days” for “for 28 days”
Outline: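 Heterotopic cardiac allografts from C57BL/6 donors into Balb/C recipients. Recipients received 5 mpk as a homogeneous suspension in 0.1% Tween 80, 0.1% silicone antifoam, 1% methylcellulose (400 cps), or vehicle alone, by oral gavage once daily. Survival was compared with vehicle; rejection was indicated when the graft stopped beating.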

[9] = tested on: Salmonella typhimurium; test: Genotoxicity in Salmonella typhimurium TA1535 up to 2000 uM after 2 days in presence or absence of liver S9 fraction by Ames test; assay type: toxicity, organism-based; conditions: salmonella enterica subsp. enterica serovar typhimurium, s9, 48 h; outline: as §1
[10] = Fraction unbound in mouse blood; assay type: ADME, tissue-based
[11] = tested on: Mus musculus; test: Unbound Cmax in Balb/c mouse at 10 mg/kg, po after 1 hr; assay type: ADME, organism-based; conditions: in vivo
[12] = Volume of distribution at steady state in Balb/c mouse at 1 mg/kg, iv; assay type: ADME, organism-based; conditions: Balb/c, in vivo, read-out: Vdss; outline: as §2
[13] = tested on: Salmonella typhimurium; test: Genotoxicity in Salmonella typhimurium TA1537 up to 2000 uM after 2 days in presence or absence of liver S9 fraction by Ames test; assay type: toxicity, organism-based; conditions: salmonella enterica subsp. enterica serovar typhimurium, s9, 48 h; outline: as §1
[14] = tested on: Mus musculus; test: Unbound AUC in Balb/c mouse at 1 mg/kg, iv; assay type: ADME, organism-based; conditions: in vivo; outline: as §2
[15] = in vitro; conditions: mouse, liver microsomes
[16] = tested on: Salmonella typhimurium; test: Genotoxicity in Salmonella typhimurium TA100 up to 2000 uM after 2 days in presence or absence of liver S9 fraction by Ames test; assay type: toxicity, organism-based; conditions: salmonella enterica subsp. enterica serovar typhimurium, s9, 48 h; outline: as §1
[17] = tested on: Escherichia coli; test: Genotoxicity in Escherichia coli uvrA up to 2000 uM after 2 days in presence or absence of liver S9 fraction by Ames test; assay type: toxicity, organism-based; conditions: s9, 48 h; outline: as §1
[18] = tested on: Mus musculus; test: Unbound AUC (infinity) in Balb/c mouse at 10 mg/kg, po after 1 hr; assay type: ADME, organism-based; conditions: in vivo
[19] = Oral bioavailability in Balb/c mouse at 10 mg/kg after 1 hr; assay type: ADME, organism-based; conditions: Balb/c, in vivo
Outline: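 Male Balb/C mice, n=3. Oral dose of 10 mpk as a homogeneous suspension of crystalline solid in 0.1% Tween 80, 0.1% silicone antifoam, 1% methylcellulose (400 cps) in water. I.v. dose of 1 mpk in 30% DMA or 15% NMP, depending on the compound. Bioavailability was extrapolated from the i.v./p.o. experiments.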

[20] = Apparent clearance in Balb/c mouse at 10 mg/kg, po after 1 hr; assay type: ADME, organism-based; conditions: in vivo
[21] = tested on: Salmonella typhimurium; test: Genotoxicity in Salmonella typhimurium TA100 up to 1000 uM after 2 days in presence or absence of liver S9 fraction by Ames test; assay type: toxicity, organism-based; conditions: salmonella enterica subsp. enterica serovar typhimurium, s9, 48 h
Outline: (§3)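 MiniAMES (MPF format) with Salmonella typhimurium TA98, TA100 and TA1537, with and without S9 metabolic activation. 2-day incubation, top concentration 1000 µM.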

[22] = tested on: Salmonella typhimurium; test: Genotoxicity in Salmonella typhimurium TA98 up to 1000 uM after 2 days in presence or absence of liver S9 fraction by Ames test; assay type: toxicity, organism-based; conditions: salmonella enterica subsp. enterica serovar typhimurium, s9, 48 h; outline: as §3
[23] = tested on: Salmonella typhimurium; test: Genotoxicity in Salmonella typhimurium TA1537 up to 1000 uM after 2 days in presence or absence of liver S9 fraction by Ames test; assay type: toxicity, organism-based; conditions: salmonella enterica subsp. enterica serovar typhimurium, s9, 48 h; outline: as §3

## COc1ccc(NC(=O)N2CCN(c3nc(N)nc4c3cnn4C)[C@@H](C)C2)c(C)c1
[1]
  solubility thermodynamic at 1.5 h: 110 µM (≈ 45.2 µg/mL)
[2]
  microsomal CLint at 0.75 h, 3 µM: 4 µL/min/mg
[3]
  Activity: Non-Toxic
[4]
  clearance: 5 mL/min/kg
[5]
  half-life: 1.4 h
[6]
  solubility kinetic at 1.5 h: > 350 µM
[7]
  logD at 1.5 h: 1.47
[8]
  Activity: Active
[9]
  Activity: Non-Toxic
[10]
  fraction unbound: 0.09
[11]
  fCmax: 2113 nM
[12]
  Vd: 0.6 L/kg
[13]
  Activity: Non-Toxic
[14]
  fAUC: 0.684 µM·h
[15]
  microsomal CLint at 0.75 h, 3 µM: 6 µL/min/mg
[16]
  Activity: Non-Toxic
[17]
  Activity: Non-Toxic
[18]
  fAUC: 6.941 µM·h
[19]
  bioavailability: 100%
[20]
  CL/F: 5.3 mL/min/kg

## COc1ccc(N)c(C)c1.Cl
[21]
  Activity: Non-Toxic
[22]
  Activity: Non-Toxic
[23]
  Activity: Non-Toxic
